In data set [1] the test system is Schistosoma mansoni. Briefly: Antischistosomal activity against schistosomula larval stage of Schistosoma mansoni assessed as effect on motility at 10 uM after 24 hrs. It counts as functional, organism-based. The method, boiled down:
(§1)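 24 h cultured, mechanically transformed S. mansoni schistosomula (~120/well) in Basch medium, exposed to compound at 10 µM final (DMSO stock 1.6 mM) in 384-well format; DMSO and auranofin controls, 16 wells each. Incubated 24 h, 37°C, 5% CO2, then high-content imaging scored motility and phenotype.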

Data set [2] deals with Schistosoma mansoni. As to the kind of experiment: Antischistosomal activity against schistosomula larval stage of Schistosoma mansoni assessed as effect on phenotype at 10 uM after 24 hrs. It counts as functional, organism-based. The method, boiled down:
as §1

The subject of another data set is Candida albicans. Briefly: Antimicrobial activity against Candida albicans assessed as inhibition of microbial growth at 0.03125 to 0.5 mg/ml measured every 20 mins for 24 hrs by spectrophotometry. It counts as functional, organism-based. In short, it runs like this: (§2)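 Broth microdilution: colony suspensions grown overnight at 37°C with shaking, standardised to McFarland 0.5, inoculated at final 5 × 10^5 cfu mL^-1 into nutrient broth holding serially diluted test solution. Rifampicin (61 µM) as control; untreated wells included. 37°C, 300 rpm shaking, OD600 read every 20 min over 24 h.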

The subject of data set [3] is Escherichia coli. As to the kind of experiment: Antimicrobial activity against Escherichia coli assessed as inhibition of microbial growth at 0.03125 to 0.5 mg/ml measured every 20 mins for 24 hrs by spectrophotometry. It counts as functional, organism-based. The method, boiled down: as §2
A further data set deals with Pseudomonas aeruginosa. Briefly: Antimicrobial activity against Pseudomonas aeruginosa assessed as inhibition of microbial growth at 0.03125 to 0.5 mg/ml measured every 20 mins for 24 hrs by spectrophotometry. It counts as functional, organism-based. The method, boiled down: as §2
The subject of data set [4] is Mycolicibacterium smegmatis. As to the kind of experiment: Antimicrobial activity against Mycobacterium smegmatis assessed as inhibition of microbial growth at 0.03125 to 0.5 mg/ml measured every 20 mins for 24 hrs by spectrophotometry. It counts as functional, organism-based. The method, boiled down: as §2
In another data set the test system is Staphylococcus aureus. As to the kind of experiment: Antimicrobial activity against Staphylococcus aureus assessed as inhibition of microbial growth at 0.03125 to 0.5 mg/ml measured every 20 mins for 24 hrs by spectrophotometry. It counts as functional, organism-based. In short, it runs like this:
as §2

Another data set has as its system HepG2. As to the kind of experiment: Cytotoxicity against human HepG2 at <200 uM after 20 hrs by MTT assay. It counts as cell-based. The conditions noted are these: hepg2, 20 h. The method, boiled down: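 HepG2 seeded 2.0 × 10^4/well in modified BME with 10% FBS, L-Gln, non-essential amino acids and antibiotic/antimycotic; 24 h at 37°C, 5% CO2 before dosing at 100-0.01 µM final. After 20 h, MTT added for 4 h; formazan dissolved in DMSO:isopropanol (1:1), A570 read. 1% DMSO and 1% Triton X-100 controls; blank-corrected; three data sets.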
For orientation: Tetrazolium dyes change colour on reduction, which living cells bring about.

Data set [5] deals with Escherichia coli. As to the kind of experiment: Growth stimulation of Escherichia coli at >100 uM measured every 20 mins for 24 hrs by spectrophotometry. It counts as organism-based. In short, it runs like this: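 E. coli in nutrient broth with serially diluted compound, final inoculum 5 × 10^5 cfu mL^-1. Incubated 37°C with 300 rpm shaking, OD600 read every 20 min for 24 h. Data given as OD600 percentage of no-drug control wells, mean ± error.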

The source made the active and inactive calls. The rule behind the calls is not given here.

On to `C[C@@H]1CC(=O)[C@@H]2[C@H](CC[C@H](O)[C@]2(O)COC(=O)c2ccc(O)cc2)[C@@]12C[C@@H](c1ccoc1)OC2=O`, for which the result (in the data set with Schistosoma mansoni [1]; in the data set with Schistosoma mansoni [2]; in the data set on Candida albicans; in the data set on Escherichia coli [3]; in the data set on Pseudomonas aeruginosa; in data set [4]) was inactive. The outcome in the data set with Staphylococcus aureus was inactive. For the same compound, the Activity entry in the data set with HepG2 is “Non-Toxic”.
For the compound `C[C@@H]1C[C@H](O)[C@]23CO[C@](O)(CC[C@@H]2[C@@]12C[C@@H](c1ccoc1)OC2=O)[C@@H]3CO`, the outcome (in the data set with Schistosoma mansoni [1]; in the data set with Schistosoma mansoni [2]; with Candida albicans; with Escherichia coli [3]; with Pseudomonas aeruginosa; in data set [4]) was inactive. The result with Staphylococcus aureus was inactive. The Activity entry with HepG2 was “Non-Toxic”.
On to `CC(=O)OC[C@]1(CCC2=CC(O)OC2=O)[C@H](C)C[C@H](O)[C@]2(COC(C)=O)[C@@H]1CC[C@H](O)[C@]21CO1` (stereo partly drawn), for which the result (in the data set on Schistosoma mansoni [1]; in the data set with Schistosoma mansoni [2]; with Candida albicans; in the data set with Escherichia coli [3]; in the data set on Pseudomonas aeruginosa; in data set [4]) was inactive. The result in the data set with Staphylococcus aureus was inactive. Further, the Activity result is “Dose-dependent effect” in the data set on Escherichia coli [5] and “Non-Toxic” in the data set with HepG2.
Turning to `CC(=O)OC[C@]1(CC(O)c2ccoc2)[C@H](C)C[C@H](O)[C@]2(COC(C)=O)[C@@H]1CC[C@H](O)[C@]21CO1` (stereo partly drawn), the result (with Schistosoma mansoni [1]; with Schistosoma mansoni [2]; with Candida albicans; in the data set with Escherichia coli [3]; in the data set with Pseudomonas aeruginosa; in data set [4]) was inactive. Further, the result in the data set with Staphylococcus aureus was inactive. The results for the Activity entry in the data set on Escherichia coli [5] and with HepG2 were “Dose-dependent effect” and “Non-Toxic”, respectively.
For the compound `C[C@@H]1C[C@@]2(O)OC[C@]3(O)[C@H]2[C@H](CC[C@@H]3O)[C@@]12C[C@@H](c1ccoc1)OC2=O`, the result (with Schistosoma mansoni [1]; in the data set with Schistosoma mansoni [2]; in the data set on Candida albicans; in the data set with Escherichia coli [3]; in the data set with Pseudomonas aeruginosa; in data set [4]) was inactive. The result in the data set with Staphylococcus aureus was inactive. Also, in the data set with HepG2, the Activity result was “Non-Toxic”.
Take `CC(=O)OC[C@@]12[C@@H]3CC[C@H](O)[C@]1(O)CO[C@]2(O)C[C@@H](C)[C@]31C[C@@H](c2ccoc2)OC1=O`: the outcome (with Schistosoma mansoni [1]; in the data set with Schistosoma mansoni [2]; in the data set with Candida albicans; in the data set with Escherichia coli [3]; in the data set with Pseudomonas aeruginosa; in data set [4]) was inactive. The result in the data set with Staphylococcus aureus was inactive. Moreover, the Activity result in the data set on HepG2 is “Non-Toxic”.
Turning to `C[C@@H]1C[C@@]2(O)OC[C@@]3(O)[C@@H](O)CC[C@@H]4[C@]1(CC(O)c1ccoc1)C(=O)OC[C@]423` (stereo partly drawn), the outcome (in the data set on Schistosoma mansoni [1]; with Schistosoma mansoni [2]; in the data set with Candida albicans; with Escherichia coli [3]; with Pseudomonas aeruginosa; in [4]) was inactive. Moreover, the outcome in the data set with Staphylococcus aureus was inactive. For the same compound, the Activity entry in the data set on HepG2 is recorded as “Non-Toxic”.

Values taken from ChEMBL document CHEMBL4190206, “Neoclerodane Diterpenoids from Reehal Fatima, Teucrium yemense” (J Nat Prod, 2017).
